The text below walks through data of article PMC6335142 (Korean Journal for Food Science of Animal Resources, 2018).

One test has as its system HCT116 cells. The test can be described thus: MTT cell viability / proliferation assay in HCT116 cells. In kind it is cell-based, human. Particulars: 24 h. In outline:
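HCT116 cells grown in RPMI1640 with 10% FBS and 1% antibiotics at 37℃, 5% CO2, then seeded at 2×10^4 cells/well and left 24 h. Peptide added at 0–250 μg/mL for 24 h. MTT was added to a final 0.5 mg/mL for 4 h, and the formazan was dissolved in DMSO and read at 540 nm. Data given as means and SEM, with GLM ANOVA and Tukey test, p<0.05.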

Test [1] can be described thus: Oxygen radical absorbance capacity. In kind it is biochemical. The essentials: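 Sample or trolox standard mixed with 80 nM fluorescein and held 15 min at 37℃, then 150 mM AAPH added. Fluorescence (ex 480, em 520 nm) recorded every minute at 37℃. Net AUC was converted through a trolox regression and reported as μmol trolox equivalent. RP-HPLC fractions (C18, 0–40% acetonitrile in 0.1% TFA, 215 nm) were lyophilized and taken up in 75 mM phosphate buffer. Values given as means and SEM with Tukey test.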

Test [2] has as its system ERK, JNK and p38 MAP kinase. In words: Western blot of MAP kinase. To be noted: 24 h, HCT116 cells. The class given is cell-based, human. The essentials:
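HCT116 cells seeded at 2×10^5 cells/well, incubated overnight at 37℃, then given peptide at varying concentrations for 24 h. Cells washed in dPBS and lysed on ice in pH 8.0 NaCl/Tris/NP40 buffer with protease inhibitors. 15 μg protein run on 10% SDS-PAGE and blotted to PVDF, blocked in 5% BSA. Blots probed overnight at 4℃ with total and phospho ERK, JNK, p38 and β-actin antibodies (1:200), then HRP secondary. Detection by ECL chemiluminescence.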

Marks after values point to notes of the source that are not given here. Where no end group is shown, it is not given here.

For the sequence “CCCCSVQK (cysteine pairing not given here) [P3]”, the “Growth of HCT116 cells” value in the test on HCT116 cells (0–250 μg/mL) is “inhibited the growth of HCT116 cells in a dose-dependent manner”. In the test with HCT116 cells (250 μg/mL), the “Inhibition of HCT116 cell proliferation” value came out at 25.24%. Moreover, in the test with HCT116 cells (250 μg/mL, vs control), the “Inhibition of HCT116 cells (as printed in results text)” value came out at 74.76%. Further, the “ORAC value of RP-HPLC fraction” value in test [1] (each 2-mL fraction lyophilized and re-dissolved in 0.5 mL 75 mM phosphate buffer) is reported as 94.21 μmol of TE. In test [1] (fluorescein 80 nM, AAPH 150 mM, 37℃, trolox standard, means, SEM 4.662), the ORAC is on record as 202.66^a µM TE/g of dry matter. In addition, the p38 phosphorylation entry in test [2] (0, 50, 100 and 250 μg/mL) is “significantly phosphorylated by P3 with dose dependent”. The ERK phosphorylation entry in test [2] (50 μg/mL) is “activated”. For the same sequence, in test [2] (100 and 250 μg/mL), the JNK phosphorylation result is recorded as “significantly activated”.
